Results reported in ChEMBL document CHEMBL5038599, “Identification of Thiazoyl Guanidine Derivatives as Novel Antifungal Agents Inhibiting Ergosterol Biosynthesis for Treatment of Invasive Fungal Infections” (J Med Chem, 2021).
Values after ≈ are worked out from the molar mass of the structure shown. Active and inactive are the calls of the source. The calls are words filed in the database; no cut-off is given here.

Columns and labels:
Aspergillus fumigatus [1] = assay: Antifungal activity against Aspergillus fumigatus ATCC 204305 assessed as inhibition of fungal growth incubated for 48 hrs by broth microdilution method; conditions: ATCC 204305, 48 h
Aspergillus fumigatus [2] = assay: Antifungal activity against Aspergillus fumigatus ATCC 204305 assessed as inhibition of fungal growth […] by broth microdilution method; type: functional
Candida albicans = assay: Antifungal activity against Candida albicans ATCC 90028 assessed as inhibition of fungal growth incubated for 24 hrs by broth microdilution method; type: functional
Procedure, shortened: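 Yeast cells were adjusted to about 2 × 10³ CFU/mL and broth microdilution was run for 24 h at 35 °C. Medium was YNB with 2% glucose and complete amino-acid mix, buffered to pH 7.0 with 50 mM MOPS. MIC was the lowest concentration giving >50% growth reduction versus untreated control, read by optical density at 600 nm.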

[3] = Metabolic stability in human liver microsomes assessed as parent compound remaining at 0.5 uM incubated for 30 mins by LC/MS/MS analysis; type: ADME, Microsome; conditions: read-out: Stability
Procedure, shortened: (§1)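 Compound at 0.5 μM was incubated with liver microsomes at 0.5 mg protein/mL at 37 °C. Buffer was 50 mM Tris-HCl pH 7.4 with 150 mM KCl, 10 mM MgCl2 and 1 mM NADPH. Reactions were stopped at 0 and 30 min with MeCN/MeOH 1:1. Percent remaining was taken from LC/MS/MS peak area ratio, in duplicate.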

[4] = Metabolic stability in rat liver microsomes assessed as parent compound remaining at 0.5 uM incubated for 30 mins by LC/MS/MS analysis; type: ADME, Microsome; conditions: read-out: Stability
Procedure, shortened: as §1

Aspergillus fumigatus [5] = assay: Antifungal activity against Aspergillus fumigatus ATCC 204305 assessed as inhibition of fungal growth incubated for 48 hrs in presence of 50% heat-inactivated bovine serum by broth microdilution method; type: functional; conditions: ATCC 204305, 48 h, in the assay text read “incubated for 48 hrs” for “incubated for 24 hrs”
Procedure, shortened: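 Broth microdilution per CLSI M38-A2 with modifications. Conidia at about 1 × 10⁴ CFU/mL were grown for 48 h at 35 °C in YNB with 2% glucose and complete amino-acid mix, buffered to pH 7.0 with 50 mM MOPS. Medium was with or without 50% heat-inactivated bovine serum. MIC was the lowest concentration giving no visible growth.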

Mus musculus [6] = assay: In vivo antifungal activity against Aspergillus fumigatus infected in ICR mouse assessed as log reduction in fungal burden with 18S rRNA in kidney at 30 mg/kg, iv administered at 2 to 50 hrs post-inoculation and measured after 60 hrs by RT-qPCR analysis; type: functional
Procedure, shortened: (§2)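 Male ICR mice (5 weeks) were immunosuppressed with intraperitoneal cyclophosphamide, 150 mg/kg on day −4 and 100 mg/kg on day −1. Mice were infected intravenously with about 1.5 × 10⁵ conidia in saline. Tail-vein dosing was at 2, 16, 21, 26, 40, 45 and 50 h, in 5% DMSO/5% Cremophor EL/4% glucose or 5% glucose. Samples were taken at 60 h, five mice per group, and analysed by Dunnett's test against untreated controls.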

[7] = Volume of distribution at steady state in Sprague-Dawley rat at 0.5 mg/kg, iv measured upto 1440 mins by LC/MS/MS analysis; type: ADME, organism-based; conditions: in vivo, read-out: Vdss
[8] = AUC in ICR mouse at 30 mg/kg, iv measured upto 360 mins by LC/MS/MS analysis; type: ADME, organism-based; design: route intravenous, dose 30 mg/kg, time <=360; conditions: in vivo
Procedure, shortened: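 Male ICR mice, 6 weeks old. Dosed iv via tail vein at 30 mg/10 mL/kg (n = 3). The test agent was a solution in 5% DMSO, 5% Cremophor EL and 4% glucose; the reference azole was in 5% glucose. Blood (EDTA-2K plus heparin) was taken at 5, 30, 60, 180 and 360 min and spun to plasma. Proteins were precipitated with methanol before LC/MS/MS.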

Aspergillus fumigatus [9] = assay: Inhibition of Sterol methyl transferase in Aspergillus fumigatus ATCC 204305 assessed as accumulation of lanosterol at 2 ug/mL measured per 100 mg of mycelia by LC/MS analysis (Rvb= 0 nmol); conditions: dose 2.0 µg/ml
Procedure, shortened: (§3)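 Cultures of A. fumigatus ATCC 204305 (1 × 10⁴ CFU/mL in YNB with 2% glucose and amino-acid mix) were grown 24 h at 35 °C, then exposed to compound for 24 h. Mycelia were saponified in 25% ethanolic KOH at 85 °C for 1 h and extracted with n-hexane. Extracts were dried, redissolved in acetone at 200 μL per 100 mg dry mycelium, and analysed on a C18 column at 40 °C with acetonitrile gradient.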

Aspergillus fumigatus [10] = assay: Inhibition of Sterol methyl transferase in Aspergillus fumigatus ATCC 204305 assessed as accumulation of zymosterol at 2 ug/mL measured per 100 mg of mycelia by LC/MS analysis (Rvb= 0 nmol); conditions: dose 2.0 µg/ml
Procedure, shortened: as §3

[11] = Clearance in Sprague-Dawley rat at 0.5 mg/kg, iv measured upto 1440 mins by LC/MS/MS analysis; type: ADME, organism-based; conditions: in vivo
Mus musculus [12] = assay: In vivo antifungal activity against Aspergillus fumigatus infected in ICR mouse assessed as reduction in serum-galactomannan at 30 mg/kg, iv administered at 2 to 50 hrs post-inoculation and measured after 60 hrs by GM analysis; type: functional, organism-based
Procedure, shortened: as §2

Aspergillus fumigatus [13] = assay: Inhibition of Sterol methyl transferase in Aspergillus fumigatus ATCC 204305 assessed as accumulation of eburicol at 2 ug/mL measured per 100 mg of mycelia by LC/MS analysis (Rvb= 0 nmol); conditions: dose 2.0 µg/ml
Procedure, shortened: as §3

Aspergillus fumigatus [14] = assay: Antifungal activity against pan-azole resistant Aspergillus fumigatus SR47013 harbouring Cyp51A Y121F mutant assessed as inhibition of fungal growth incubated for 48 hrs by broth microdilution method; conditions: SR47013, 48 h
Aspergillus fumigatus [15] = assay: Inhibition of Sterol methyl transferase in Aspergillus fumigatus ATCC 204305 assessed as accumulation of ergosterol at 2 ug/mL measured per 100 mg of mycelia by LC/MS analysis (Rvb= 144 nmol); conditions: dose 2.0 µg/ml
Procedure, shortened: as §3

[16] = Unbound fraction in Sprague-Dawley rat at 0.5 mg/kg, iv measured upto 1440 mins by LC/MS/MS analysis; type: ADME, organism-based; conditions: in vivo
Aspergillus fumigatus [17] = assay: Inhibition of Sterol methyl transferase in Aspergillus fumigatus ATCC 204305 assessed as accumulation of ergosterol at 0.5 ug/mL measured per 100 mg of mycelia by LC/MS analysis (Rvb= 144 nmol); conditions: dose 0.5 µg/ml
Procedure, shortened: (§4)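 Conidia at 1 × 10⁴ CFU/mL were grown 24 h at 35 °C in YNB with 2% glucose and amino-acid mix, then compound was added and cultures ran a further 24 h. Mycelia were filtered and saponified in 25% ethanolic KOH at 85 °C for 1 h. Sterols were extracted into n-hexane, dried under N₂ at 40 °C and redissolved in acetone at 200 μL per 100 mg dry mycelium. Separation used a C18 column at 40 °C with an acetonitrile gradient.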

Aspergillus fumigatus [18] = assay: Inhibition of Sterol methyl transferase in Aspergillus fumigatus ATCC 204305 assessed as accumulation of zymosterol at 0.5 ug/mL measured per 100 mg of mycelia by LC/MS analysis (Rvb= 0 nmol); conditions: dose 0.5 µg/ml
Procedure, shortened: as §4

Aspergillus fumigatus [19] = assay: Inhibition of Sterol methyl transferase in Aspergillus fumigatus ATCC 204305 assessed as accumulation of lanosterol at 0.5 ug/mL measured per 100 mg of mycelia by LC/MS analysis (Rvb= 0 nmol); conditions: dose 0.5 µg/ml
Procedure, shortened: as §4

Aspergillus fumigatus [20] = assay: Inhibition of Sterol methyl transferase in Aspergillus fumigatus ATCC 204305 assessed as accumulation of eburicol at 0.5 ug/ml measured per 100 mg of mycelia by LC/MS analysis (Rvb= 0 nmol); conditions: dose 0.5 µg/ml
Procedure, shortened: as §4

| SMILES | MIC (Aspergillus fumigatus [1]) | MIC50 (Aspergillus fumigatus [2]) | MIC50 (Candida albicans) | remaining at 0.5 h, 0.5 µM [3] | remaining at 0.5 h, 0.5 µM [4] | MIC50 (Aspergillus fumigatus [5]) | also measured |
| --- | --- | --- | --- | --- | --- | --- | --- |
| O=C(O)c1ccc(-c2nc(-c3csc(N=C4NCCCN4)n3)cs2)cc1 | > 16 µg/mL |  |  |  |  |  |  |
| Cc1ccc(Oc2ccccc2-c2csc(Nc3ncccn3)n2)c(C)c1 |  | > 16 µg/mL | > 16 µg/mL |  |  |  |  |
| Cc1ccc(Oc2ccccc2-c2csc(N=C3NCCCCN3)n2)c(C)c1 |  | > 16 µg/mL | 1 µg/mL (≈ 2.55 µM) |  |  |  |  |
| c1ccc(-c2nc(-c3csc(N=C4NCCCN4)n3)co2)cc1 |  | 16 µg/mL (≈ 49.2 µM) | 0.063 µg/mL (≈ 0.194 µM) |  |  |  |  |
| Oc1ccc(-c2nc(-c3csc(N=C4NCCCN4)n3)cs2)cc1 | 2 µg/mL (≈ 5.59 µM) |  |  | 86% | 53% | > 16 µg/mL |  |
| c1cncc(-c2nc(-c3csc(N=C4NCCCN4)n3)cs2)c1 | 0.5 µg/mL (≈ 1.46 µM) |  |  | 78% | 19% | 2 µg/mL |  |
| Cc1ccc(Oc2ccccc2-c2nsc(N=C3NCCCN3)n2)c(C)c1 |  | > 16 µg/mL | > 16 µg/mL |  |  |  |  |
| CS(=O)(=O)c1ccc(-c2nc(-c3csc(N=C4NCCCN4)n3)cs2)cc1 | 2 µg/mL (≈ 4.77 µM) |  |  | 87% | 53% | 4 µg/mL | log(activity) (Mus musculus [6]): 4; Vd [7]: 4.21 L/kg; AUC at 6 h [8]: 48.2 µg·h/mL; Activity (Aspergillus fumigatus [9]): 40 nmol; Activity (Aspergillus fumigatus [10]): 0 nmol; clearance [11]: 12.3 mL/min/kg; Activity (Mus musculus [12]): Active; Activity (Aspergillus fumigatus [13]): 1 nmol; MIC50 (Aspergillus fumigatus [14]): 2 µg/mL (≈ 4.77 µM); Activity (Aspergillus fumigatus [15]): 102 nmol; fraction unbound at 24 h [16]: 0.067 |
| c1ccc(-c2cc(-c3csc(N=C4NCCCN4)n3)cs2)cc1 |  | 4 µg/mL (≈ 11.7 µM) | 0.063 µg/mL (≈ 0.185 µM) | 70% | 30% |  |  |
| C[C@@H](c1nc(-c2ccc(C#N)cc2)cs1)[C@](O)(Cn1cncn1)c1cc(F)ccc1F [ISAVUCONAZOLE] | 0.25 µg/mL (≈ 0.571 µM) |  |  |  |  |  | MIC50 (Aspergillus fumigatus [14]): > 16 µg/mL |
| C[C@@H](c1ncncc1F)[C@](O)(Cn1cncn1)c1ccc(F)cc1F [VORICONAZOLE] | 0.5 µg/mL (≈ 1.43 µM) |  |  |  |  |  | Activity (Aspergillus fumigatus [17]): 99 nmol; Activity (Aspergillus fumigatus [18]): 0 nmol; Activity (Mus musculus [6]): inactive; Activity (Aspergillus fumigatus [19]): 1 nmol; AUC at 6 h [8]: 222 µg·h/mL; Activity (Mus musculus [12]): inactive; MIC50 (Aspergillus fumigatus [14]): > 16 µg/mL; Activity (Aspergillus fumigatus [20]): 34 nmol |
| Oc1cccc(-c2nc(-c3csc(N=C4NCCCN4)n3)cs2)c1 | 4 µg/mL (≈ 11.2 µM) |  |  | 77% | 35% |  |  |
| Cc1ccc(Oc2ccccc2-c2csc(N(C)C)n2)c(C)c1 |  | > 16 µg/mL | > 16 µg/mL |  |  |  |  |
| CS(=O)(=O)c1cccc(-c2nc(-c3csc(N=C4NCCCN4)n3)cs2)c1 | 4 µg/mL (≈ 9.53 µM) |  |  | 85% | 47% | 16 µg/mL |  |
| c1ccc(-c2nc(-c3csc(N=C4NCCCN4)n3)cs2)cc1 |  | 0.5 µg/mL (≈ 1.46 µM) | < 0.063 µg/mL | 83% | 31% | 8 µg/mL | Vd [7]: 7.25 L/kg; clearance [11]: 33.1 mL/min/kg; fraction unbound at 24 h [16]: 0.0104 |
